Data on 15 compounds can be found in PMC5955836 (ACS chemical neuroscience, 2018).

Entries after “also recorded” stand apart in the source; their conditions may differ. Where two headings read alike, the source gives them in different places. Non-standard residues stand in square brackets, D forms with d.

Experiment [1] addresses T1, mMC5R (Mus musculus, UniProt P41149). The class given is cell-based. As to conditions: for mMC5R inverse agonist potency compared within series: fold less potent than KAF2039-9, the most potent inverse agonist; for mMC5R maximal decrease in basal activity at the plateau: sigmoidal dose-response, relative to basal.
Experiment [2] addresses T2, mMC3R (Mus musculus, UniProt P33033). Briefly: AlphaScreen cAMP antagonist assay. It counts as cell-based. Conditions: for antagonist activity at the mMC3R: at the concentrations examined in this study. Background: Alpha assays give light when donor and acceptor beads are brought close together.
For experiment [3], the target named is T3, mMC1R (Mus musculus, UniProt Q01727). Conditions: for mMC1R percent activation at 100 μM: no sigmoidal dose-response, relative to NDP-MSH; for agonist activity at the MC1R: up to 100 μM.
T3 sequence (Q01727 whole entry): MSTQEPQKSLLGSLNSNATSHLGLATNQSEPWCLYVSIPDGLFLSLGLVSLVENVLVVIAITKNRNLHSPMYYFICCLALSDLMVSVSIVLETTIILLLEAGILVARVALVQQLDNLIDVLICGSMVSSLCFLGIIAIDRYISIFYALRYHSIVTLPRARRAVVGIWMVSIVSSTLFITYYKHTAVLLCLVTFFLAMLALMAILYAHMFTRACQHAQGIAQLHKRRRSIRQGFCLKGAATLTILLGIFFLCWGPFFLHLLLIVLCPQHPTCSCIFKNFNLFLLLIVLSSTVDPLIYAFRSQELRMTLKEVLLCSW
Experiment [4] has as its target T4, mMC4R (Mus musculus, UniProt P56450). Briefly: AlphaScreen cAMP antagonist assay. The class given is cell-based.
For the next experiment, the system named is MC1R. Conditions: read-out: MC1R agonist EC50; cited from earlier work.
Experiment [5] addresses T4, mMC4R. As to conditions: cited from earlier work.
Experiment [6] deals with T2, mMC3R. Conditions: highest concentrations of antagonist assayed; cited from earlier work.
The test system of another experiment is Male Wildtype (WT) mice. Briefly: Mouse feeding study, intrathecal injection: cumulative food intake. The class given is in vivo. The essentials: (§1)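 Eight male WT mice, 24 weeks old, singly housed, ad libitum chow, reversed 12 h light/dark (lights off 12:00pm), 23–25°C. Crossover, non-fasting; single IT injection 2 h before lights out of 2 nmol/5 μL (20% solutol stock diluted in ddH2O) or matched vehicle; 7 days between treatments. Food and body weight at 2–72 h; two-factor repeated-measures ANOVA (drug × time).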

The nature of experiment [7]: Mouse feeding study, intrathecal injection: body weight. The class given is in vivo. Conditions: male WT mice, 2 nmol, up to 72 hours post-injection. The essentials: as §1
Experiment [8] concerns the target T3, mMC1R. Conditions: read-out: mMC1R Agonist EC50; previously published peptide; cited from earlier work.
Experiment [9] deals with T2, mMC3R. As to conditions: previously published peptide, cited from earlier work.
The target in experiment [10] is T4, mMC4R. As to conditions: cited from earlier work. This is another data set of the same source.
For experiment [11], the target named is T1, mMC5R. Conditions: read-out: mMC5R Inverse Agonist EC50; previously published peptide; cited from earlier work.
In experiment [12] the target is mouse melanocortin-1 receptor (mouse) (UniProt Q01727).
Sequence of mouse melanocortin-1 receptor (mouse) (Q01727 whole entry): as above
For a further experiment, the system named is MC3R. Conditions: unable to bind at up to this concentration; cited from earlier work.
The subject of the next experiment is MC4R. As to conditions: unable to bind at up to this concentration; cited from earlier work.
Experiment [13] has as its target mouse melanocortin-4 receptor (mouse) (UniProt P56450).
The mark [14] stands for this setting: Schild analysis with NDP-MSH, < 5.5 = no antagonist potency at up to 10,000 nM.

T2 sequence (P33033 whole entry): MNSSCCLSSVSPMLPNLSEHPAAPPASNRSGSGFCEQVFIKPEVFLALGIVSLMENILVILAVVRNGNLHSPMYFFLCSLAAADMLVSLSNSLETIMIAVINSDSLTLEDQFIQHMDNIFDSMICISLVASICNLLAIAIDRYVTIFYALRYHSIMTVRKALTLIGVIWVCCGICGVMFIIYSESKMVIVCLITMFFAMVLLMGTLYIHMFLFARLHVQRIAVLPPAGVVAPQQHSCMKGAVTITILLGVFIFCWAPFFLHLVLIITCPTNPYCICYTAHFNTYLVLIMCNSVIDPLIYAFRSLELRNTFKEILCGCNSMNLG
T4 sequence (P56450 whole entry): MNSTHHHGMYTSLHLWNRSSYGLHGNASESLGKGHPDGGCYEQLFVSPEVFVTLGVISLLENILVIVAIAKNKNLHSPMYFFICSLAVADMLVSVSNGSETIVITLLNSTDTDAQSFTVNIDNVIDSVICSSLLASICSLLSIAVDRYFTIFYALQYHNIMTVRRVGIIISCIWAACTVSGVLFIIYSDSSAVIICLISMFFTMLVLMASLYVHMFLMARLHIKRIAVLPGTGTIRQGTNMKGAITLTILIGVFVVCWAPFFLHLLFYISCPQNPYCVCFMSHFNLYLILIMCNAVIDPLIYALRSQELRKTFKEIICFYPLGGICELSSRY
T1 sequence (P41149 whole entry): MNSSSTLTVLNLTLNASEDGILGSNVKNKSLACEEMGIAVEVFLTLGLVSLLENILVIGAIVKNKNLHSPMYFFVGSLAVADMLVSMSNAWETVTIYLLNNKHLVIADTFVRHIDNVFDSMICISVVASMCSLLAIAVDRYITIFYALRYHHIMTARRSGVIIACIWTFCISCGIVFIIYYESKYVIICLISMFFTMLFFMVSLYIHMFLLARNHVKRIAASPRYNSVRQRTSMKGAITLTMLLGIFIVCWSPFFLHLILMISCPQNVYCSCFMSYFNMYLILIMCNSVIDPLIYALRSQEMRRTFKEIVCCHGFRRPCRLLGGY
Sequence of mouse melanocortin-4 receptor (mouse) (P56450 whole entry): as the sequence (P56450 whole entry) above

Turning to `C[C@@H]1NC(=O)[C@H](CC(N)=O)NC(=O)[C@H](Cc2ccccc2)NC(=O)[C@H](Cc2ccccc2)NC(=O)[C@H](CCCNC(=N)N)NC(=O)[C@@H]2CCCN2C(=O)[C@H]2CCCN2C(=O)[C@H](CCc2ccccc2)NC1=O` [Compound 11, c[Pro-Arg-Phe-Phe-Asn-Ala-hPhe-DPro]], at mMC5R [1], the “mMC5R inverse agonist potency compared within series” value is on record as “equipotent to each other” and the “mMC5R maximal decrease in basal activity at the plateau” value (“mMC5R maximal decrease” below) is recorded as −20%. At mMC5R [1] (listed as KAF2039-13), the “mMC5R maximal decrease” value was found to be 20%.
Regarding `C[C@@H]1NC(=O)[C@H](CC(N)=O)NC(=O)[C@H](Cc2ccccc2)NC(=O)[C@H](Cc2ccccc2)NC(=O)[C@H](CCCNC(=N)N)NC(=O)[C@@H]2CCCN2C(=O)[C@H]2CCCN2C(=O)[C@H](CC2CCCCC2)NC1=O` [Compound 10, c[Pro-Arg-Phe-Phe-Asn-Ala-Cha-DPro]], on mMC5R [1], the “mMC5R inverse agonist potency compared within series” value was 5 fold and the “mMC5R maximal decrease” value is −20%.
On to `C[C@@H]1NC(=O)[C@H](CC(N)=O)NC(=O)[C@H](Cc2ccccc2)NC(=O)[C@H](Cc2ccccc2)NC(=O)[C@H](CCCNC(=N)N)NC(=O)[C@@H]2CCCN2C(=O)[C@H]2CCCN2C(=O)[C@H](Cc2ccc(O)cc2)NC1=O` [Compound 9, c[Pro-Arg-Phe-Phe-Asn-Ala-Tyr-DPro]], for which, on mMC5R [1] (100 μM, no plateau), the “mMC5R percent decrease in receptor activity compared to basal at 100 μM” value (from here on “mMC5R percent decrease”) is on record as −40% @ 100 μM.
Consider `C[C@@H]1NC(=O)[C@H](CC(N)=O)NC(=O)[C@H](Cc2ccccc2)NC(=O)[C@H](Cc2ccccc2)NC(=O)[C@H](CCCNC(=N)N)NC(=O)[C@@H]2CCCN2C(=O)[C@H]2CCCN2C(=O)CNC1=O` [Compound 2, c[Pro-Arg-Phe-Phe-Asn-Ala-Gly-DPro]], for which the “antagonist activity at the mMC3R” value at mMC3R [2] was “not observed”. Also, the “mMC5R percent decrease” value at mMC5R [1] (100 μM, no plateau) is on record as −25% @ 100 μM. Further, at mMC1R [3], the “mMC1R percent activation at 100 μM” value was determined as 60% @ 100 μM and the “agonist activity at the MC1R” value was “partially stimulate”.
As to `C[C@@H]1NC(=O)[C@H](CC(N)=O)NC(=O)[C@H](Cc2ccccc2)NC(=O)[C@H](Cc2ccccc2)NC(=O)[C@H](CCCNC(=N)N)NC(=O)[C@@H]2CCCN2C(=O)[C@H]2CCCN2C(=O)[C@H](CCCCN)NC1=O` [Compound 4, c[Pro-Arg-Phe-Phe-Asn-Ala-Lys-DPro]], the “mMC5R percent decrease” value was −40% @ 100 μM at mMC5R [1] (100 μM, no plateau) and −40% at mMC5R [1] (100000.0).
On to “c[Pro-Arg-Phe-Phe-Asn-Ala-Asp-DPro] (cyclo(PRFFNAD[dP]); SMILES C[C@@H]1NC(=O)[C@H](CC(N)=O)NC(=O)[C@H](Cc2ccccc2)NC(=O)[C@H](Cc2ccccc2)NC(=O)[C@H](CCCNC(=N)N)NC(=O)[C@@H]2CCCN2C(=O)[C@H]2CCCN2C(=O)[C@H](CC(=O)O)NC1=O) [Compound 5]”, for which the “mMC3R Antagonist pA2” value with mMC3R [2] (setting [14]) is on record as less than 5.5. The “antagonist activity at the mMC3R” value in the experiment with mMC3R [2] is “not observed”. The “mMC4R Antagonist pA2” value with mMC4R [4] (setting [14]) is listed as less than 5.5. In the experiment with mMC4R [4] (at the concentrations used in this study), the “antagonist potency at the mMC4R” value is recorded as “not measurable”. Further, the “mMC5R percent decrease” value with mMC5R [1] (100 μM, no plateau) is listed as −25% @ 100 μM. Moreover, in the experiment with mMC5R [1] (100 μM, no plateau, listed as Asp^7), the “mMC5R percent decrease” value is recorded as -25%. For the same compound, in the experiment with mMC1R [3], the “mMC1R percent activation at 100 μM” value is listed as 40% @ 100 μM and the “agonist activity at the MC1R” value was “partially stimulate”.
As a reminder, the EC50 is the concentration at which the effect is half-maximal. For the compound “H-Tyr-c[Cys-Arg-Phe-Phe-Asn-Ala-Phe-Cys]-Tyr-OH [AGRP[109-118]]”, the EC50 with MC1R is 3000 nM. Also, in the experiment with mMC4R [5], the “antagonist pA2 at the mMC4R” value was 6.8. In addition, the “antagonist potency at the mMC3R” value with mMC3R [6] is reported as “does not possess an antagonist potency at the mMC3R that is quantifiable”.
Take `C[C@@H]1NC(=O)[C@H](CC(N)=O)NC(=O)[C@H](Cc2ccccc2)NC(=O)[C@H](Cc2ccccc2)NC(=O)[C@H](CCCNC(=N)N)NC(=O)[C@@H]2CCCN2C(=O)[C@H]2CCCN2C(=O)[C@H](CO)NC1=O` [Compound 3, c[Pro-Arg-Phe-Phe-Asn-Ala-Ser-DPro]]: the “mMC5R percent decrease” value is recorded as −55% @ 100 μM at mMC5R [1] (100 μM, no plateau) and −55% on mMC5R [1] (100000.0). Further, the “mMC1R percent activation at 100 μM” value on mMC1R [3] is recorded as 35% @ 100 μM. The “agonist activity at the MC1R” value on mMC1R [3] is “partially stimulate”.
For `CCCC[C@@H]1NC(=O)[C@H](C)NC(=O)[C@H](CC(N)=O)NC(=O)[C@H](Cc2ccccc2)NC(=O)[C@H](Cc2ccccc2)NC(=O)[C@H](CCCNC(=N)N)NC(=O)[C@@H]2CCCN2C(=O)[C@H]2CCCN2C1=O` [Compound 7, c[Pro-Arg-Phe-Phe-Asn-Ala-Nle-DPro]], the “mMC5R percent decrease” value is −35% @ 100 μM on mMC5R [1] (100 μM, no plateau) and “–35%” at mMC5R [1] (100000.0). The “cumulative food intake vs vehicle” value in the experiment on Male Wildtype (WT) mice (2 nmol IT single injection, 2 and 6 hours post-injection) was “ate significantly more food”. The “food intake trend vs vehicle” value in the experiment on Male Wildtype (WT) mice (2 nmol IT, up to 72 hours post-injection, listed as KAF2039-7) is reported as “prolonged trend of increased food intake; also recorded: strong trend in increased food intake; also recorded: trend exhibited out until 72 hours post-injection”. The “main effect of drug on food intake, two-factor repeated measures ANOVA” value with Male Wildtype (WT) mice (2 nmol, first 72 hours post-injection) is on record as “main effect of drug”. In addition, the results for the “mouse body weight vs vehicle” value in experiment [7] and in [7] (listed as KAF2039-7) were “main effect of drug” and “treated animals weighing more than control animals”, respectively.
Broadly, the Ki is a measure of affinity in units of concentration, obtained from inhibition or displacement. “hAGRP(87-132): Human agouti-related protein fragment 87-132, antagonist of MC3R and MC4R; previously published peptide”: the EC50 with mMC1R [8] and with mMC5R [11] was greater than 100000 nM throughout. In the experiment with mMC3R [9], the “mMC3R Antagonist pA2” value is 8.9±0.2. The Ki with mMC3R [9] (read-out: mMC3R Antagonist Ki) was 1.3 nM; with mMC4R [10] (read-out: mMC4R Antagonist Ki, previously published peptide), 0.4 nM. The “selectivity for the MC4R (vs MC3R)” value with mMC4R [10] is on record as “equipotent”. For the same compound, the “mMC4R Antagonist pA2” value in the experiment with mMC4R [10] (previously published peptide) is listed as 9.4±1.0.
With “c[Pro-Arg-Phe-Phe-Asn-Ala-Trp-DPro] (peptide)”, the partial agonist: maximal percent activated, cAMP AlphaScreen, HEK293 cells in [12] stood at 50%.
Consider “H-Ser-Arg-Phe-Phe-Asn-Ala-Phe-Ser-OH (H-SRFFNAFS-OH)”, for which the “binding to the MC3R” value with MC3R was greater than 20 µM. In addition, the “binding to the MC4R” value in the experiment with MC4R is greater than 20 µM.
`CC(C)C[C@@H]1NC(=O)[C@H](C)NC(=O)[C@H](CC(N)=O)NC(=O)[C@H](Cc2ccccc2)NC(=O)[C@H](Cc2ccccc2)NC(=O)[C@H](CCCNC(=N)N)NC(=O)[C@@H]2CCCN2C(=O)[C@H]2CCCN2C1=O` [Compound 6, c[Pro-Arg-Phe-Phe-Asn-Ala-Leu-DPro]]: the “antagonist activity at the mMC3R” value at mMC3R [2] is recorded as “not observed”. Moreover, the “mMC5R percent decrease” value on mMC5R [1] (100 μM, no plateau) is recorded as −35% @ 100 μM.
In experiment [13], “NDP-MSH (4-Norleucine-7-D-Phenylalanine): Ac-Ser-Tyr-Ser-Nle-Glu-His-DPhe-Arg-Trp-Gly-Lys-Pro-Val-NH2 (peptide)” gave an agonist EC50, cAMP AlphaScreen, HEK293 cells stably expressing mMC4R of 0.35 nM.
Take `C[C@@H]1NC(=O)[C@H](CC(N)=O)NC(=O)[C@H](Cc2ccccc2)NC(=O)[C@H](Cc2ccccc2)NC(=O)[C@H](CCCNC(=N)N)NC(=O)[C@@H]2CCCN2C(=O)[C@H]2CCCN2C(=O)[C@H](Cc2c[nH]c3ccccc23)NC1=O` [Compound 8, c[Pro-Arg-Phe-Phe-Asn-Ala-Trp-DPro]]: at mMC5R [1], the “mMC5R inverse agonist potency compared within series” value is “equipotent to each other” and the “mMC5R maximal decrease” value is given as −20%. The “mMC1R partial agonist maximal percent activated” value on mMC1R [3] worked out at 50%.
